Data taken from ChEMBL document CHEMBL2384906, “Biological activity, design, synthesis and structure activity relationship of some novel derivatives of curcumin containing sulfonamides” (Eur J Med Chem, 2013).
Converted amounts (≈) assume the structure as drawn. The source made the active and inactive calls. The calls are words filed in the database; no cut-off is given here.

What was measured:
HeLa = experiment: Cytotoxicity against human HeLa cells after 24 hrs by MTT assay; type: functional, cell-based
Outline: (§1)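 The MTT assay seeded 5 × 10⁴ cells per well and grew them 24 h in RPMI 1640 with compound at 2.5–200 µM. Medium without cells was the blank and adriamycin the positive control. MTT was added for 4 h at 37 °C, formazan was solubilised, and absorbance was read at 570 nm. IC50 is the concentration that cuts viability 50% against untreated cells.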

Pseudomonas aeruginosa [1] = experiment: Antimicrobial activity against Pseudomonas aeruginosa ATCC 15499 assessed as diameter of inhibition zone at 80 uM after 24 hrs by Kirby -Baur disc diffusion method; type: functional
Outline: (§2)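 Kirby-Bauer disc diffusion was used. Acetone stocks (160 µM) were serially doubled down to 80, 40 and 20 µM. 4 µL of each went onto 5 mm sterile paper discs, which were dried 30 min at 50 °C. Inoculum was 1.5 × 10⁸ CFU/mL diluted to 3 × 10² CFU/mL, and 50 µL was spread on Mueller-Hinton agar. After 24 h at 37 °C the inhibition-zone diameter was measured. Ciprofloxacin served as positive control.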

Mus musculus = experiment: Antiinflammatory activity in mouse assessed as inhibition of carrageenan-induced increase in paw volume at 200 mg/kg administered 1 hr prior to carrageenan challenge measured after 3 hrs relative to control; type: functional
Outline: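 Mice were fasted 2 h and placed in groups of five. Controls received saline i.p. Phenylbutazone was given at 100 mg/kg i.p., curcumin at 200 mg/kg i.p., and derivatives at 200 mg/kg. After 1 h, 0.1 mL of 1% carrageenan in saline was injected subplantar into the right hind paw. Paw volume was followed by plethysmometer for 3 h, and % inhibition was calculated as (Vc − Vt)/Vc × 100.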

Trichoderma viride [2] = experiment: Antifungal activity against Trichoderma viride MTCC 1107 assessed as zone of inhibition at 20 uM after 48 hrs by disc diffusion method; type: functional; settings: MTCC 1107, 48 h, read-out: IZ
Outline: (§3)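 Spores from 4-day potato dextrose agar cultures, suspended in sterile water at 1.5 × 10⁵ CFU/mL. 0.2 mL was spread on potato dextrose agar. 5 mm filter-paper discs soaked with test compound were laid on the lawn. Incubation was 48 h at 28 °C, then the inhibition zone was measured in mm. Fluconazole was the positive control and acetone the negative control.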

Aspergillus niger [3] = experiment: Antifungal activity against Aspergillus niger MTCC 1108 assessed as zone of inhibition at 80 uM after 48 hrs by disc diffusion method; type: functional; settings: MTCC 1108, 48 h, read-out: IZ; outline: as §3
Aspergillus flavus [4] = experiment: Antifungal activity against Aspergillus flavus MTCC 1021 assessed as zone of inhibition at 20 uM after 48 hrs by disc diffusion method; type: functional; settings: MTCC 1021, 48 h, read-out: IZ; outline: as §3
Trichoderma viride [5] = experiment: Antifungal activity against Trichoderma viride MTCC 1107 assessed as zone of inhibition at 80 uM after 48 hrs by disc diffusion method; type: functional; settings: MTCC 1107, 48 h, read-out: IZ; outline: as §3
Bacillus cereus [6] = experiment: Antimicrobial activity against Bacillus cereus MTCC 7350 assessed as diameter of inhibition zone at 80 uM after 24 hrs by Kirby -Baur disc diffusion method; type: functional; settings: MTCC 7350, 24 h, read-out: DIZ; outline: as §2
Trichoderma viride [7] = experiment: Antifungal activity against Trichoderma viride MTCC 1107 after 48 hrs; type: functional; settings: MTCC 1107, 48 h
HepG2 = experiment: Cytotoxicity against human HepG2 cells after 24 hrs by MTT assay; type: functional, cell-based; outline: as §1
Bacillus cereus [8] = experiment: Antimicrobial activity against Bacillus cereus MTCC 7350 assessed as diameter of inhibition zone at 40 uM after 24 hrs by Kirby -Baur disc diffusion method; type: functional; outline: as §2
Aspergillus niger [9] = experiment: Antifungal activity against Aspergillus niger MTCC 1108 assessed as zone of inhibition at 40 uM after 48 hrs by disc diffusion method; type: functional; settings: MTCC 1108, 48 h, read-out: IZ; outline: as §3
Aspergillus niger [10] = experiment: Antifungal activity against Aspergillus niger MTCC 1108 after 48 hrs; type: functional; settings: MTCC 1108, 48 h
Salmonella typhi [11] = experiment: Antimicrobial activity against Salmonella typhi ATCC 23564 after 24 hrs by broth micro serial dilution method; type: functional; settings: Salmonella enterica subsp. enterica serovar Typhi
Aspergillus flavus [12] = experiment: Antifungal activity against Aspergillus flavus MTCC 1021 after 48 hrs; type: functional; settings: MTCC 1021, 48 h
QG-56 = experiment: Cytotoxicity against human QG56 cells after 24 hrs by MTT assay; type: functional, cell-based; outline: as §1
Curvularia lunata [13] = experiment: Antifungal activity against Curvularia lunata MTCC 581 after 48 hrs; type: functional; settings: MTCC 581, 48 h
Staphylococcus aureus [14] = experiment: Antimicrobial activity against Staphylococcus aureus ATCC 11632 assessed as diameter of inhibition zone at 40 uM after 24 hrs by Kirby -Baur disc diffusion method; type: functional; outline: as §2
Aspergillus flavus [15] = experiment: Antifungal activity against Aspergillus flavus MTCC 1021 assessed as zone of inhibition at 80 uM after 48 hrs by disc diffusion method; type: functional; settings: MTCC 1021, 48 h, read-out: IZ; outline: as §3
Aspergillus flavus [16] = experiment: Antifungal activity against Aspergillus flavus MTCC 1021 assessed as zone of inhibition at 40 uM after 48 hrs by disc diffusion method; type: functional; settings: MTCC 1021, 48 h, read-out: IZ; outline: as §3
Curvularia lunata [17] = experiment: Antifungal activity against Curvularia lunata MTCC 581 assessed as zone of inhibition at 20 uM after 48 hrs by disc diffusion method; type: functional; settings: MTCC 581, 48 h, read-out: IZ; outline: as §3
Bacillus cereus [18] = experiment: Antimicrobial activity against Bacillus cereus MTCC 7350 assessed as diameter of inhibition zone at 20 uM after 24 hrs by Kirby -Baur disc diffusion method; type: functional; outline: as §2
HCT-116 = experiment: Cytotoxicity against human HCT116 cells after 24 hrs by MTT assay; type: functional, cell-based; outline: as §1
Pseudomonas aeruginosa [19] = experiment: Antimicrobial activity against Pseudomonas aeruginosa ATCC 15499 after 24 hrs by broth micro serial dilution method; type: functional; settings: ATCC 15499, 24 h
Outline: (§4)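 This was broth microdilution in autoclaved Mueller-Hinton broth. 150 µL of compound per well was serially diluted […], and 50 µL of test organism was added. Plates were incubated 24 h at 37 °C and optical density was read.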

Staphylococcus aureus [20] = experiment: Antimicrobial activity against Staphylococcus aureus ATCC 11632 assessed as diameter of inhibition zone at 20 uM after 24 hrs by Kirby -Baur disc diffusion method; type: functional; outline: as §2
Staphylococcus aureus [21] = experiment: Antimicrobial activity against Staphylococcus aureus ATCC 11632 assessed as diameter of inhibition zone at 80 uM after 24 hrs by Kirby -Baur disc diffusion method; type: functional; settings: ATCC 11632, 24 h, read-out: DIZ; outline: as §2
Aspergillus niger [22] = experiment: Antifungal activity against Aspergillus niger MTCC 1108 assessed as zone of inhibition at 20 uM after 48 hrs by disc diffusion method; type: functional; settings: MTCC 1108, 48 h, read-out: IZ; outline: as §3
Escherichia coli [23] = experiment: Antimicrobial activity against Escherichia coli ATCC 35218 after 24 hrs by broth micro serial dilution method; type: functional; settings: ATCC 35218, 24 h; outline: as §4
Staphylococcus aureus [24] = experiment: Antimicrobial activity against Staphylococcus aureus ATCC 11632 after 24 hrs by broth micro serial dilution method; type: functional; settings: ATCC 11632, 24 h; outline: as §4
Curvularia lunata [25] = experiment: Antifungal activity against Curvularia lunata MTCC 581 assessed as zone of inhibition at 80 uM after 48 hrs by disc diffusion method; type: functional; settings: MTCC 581, 48 h, read-out: IZ; outline: as §3
Trichoderma viride [26] = experiment: Antifungal activity against Trichoderma viride MTCC 1107 assessed as zone of inhibition at 40 uM after 48 hrs by disc diffusion method; type: functional; settings: MTCC 1107, 48 h, read-out: IZ; outline: as §3
Salmonella typhi [27] = experiment: Antimicrobial activity against Salmonella typhi ATCC 23564 assessed as diameter of inhibition zone at 80 uM after 24 hrs by Kirby -Baur disc diffusion method; type: functional; settings: Salmonella enterica subsp. enterica serovar Typhi
Escherichia coli [28] = experiment: Antimicrobial activity against Escherichia coli ATCC 35218 assessed as diameter of inhibition zone at 80 uM after 24 hrs by Kirby -Baur disc diffusion method; type: functional; outline: as §2
Curvularia lunata [29] = experiment: Antifungal activity against Curvularia lunata MTCC 581 assessed as zone of inhibition at 40 uM after 48 hrs by disc diffusion method; type: functional; settings: MTCC 581, 48 h, read-out: IZ; outline: as §3
Bacillus cereus [30] = experiment: Antimicrobial activity against Bacillus cereus MTCC 7350 after 24 hrs by broth micro serial dilution method; type: functional; settings: MTCC 7350, 24 h; outline: as §4

COc1cc(/C=C/C(=O)C(/N=N/c2ccc(S(=O)(=O)Nc3nc(C)cc(C)n3)cc2)=C(O)/C=C/c2ccc(O)c(OC)c2)ccc1O
IC50 (HeLa): 50 µM | diameter of the inhibition zone (DIZ) (Pseudomonas aeruginosa [1]): inactive | inhibition in vivo at 200 mg/kg (Mus musculus): 33.8% | zone of inhibition at 20 µM (Trichoderma viride [2]): 18 mm | zone of inhibition at 80 µM (Aspergillus niger [3]): 14 mm | zone of inhibition at 20 µM (Aspergillus flavus [4]): 11 mm | zone of inhibition at 80 µM (Trichoderma viride [5]): 22 mm | zone of inhibition at 80 µM (Bacillus cereus [6]): 11 mm | MIC (Trichoderma viride [7]): 20 µM (≈ 13.2 µg/mL) | IC50 (HepG2): > 100 µM | diameter of the inhibition zone (DIZ) (Bacillus cereus [8]): inactive | zone of inhibition at 40 µM (Aspergillus niger [9]): 12 mm | MIC (Aspergillus niger [10]): 40 µM (≈ 26.3 µg/mL) | MIC (Salmonella typhi [11]): inactive | MIC (Aspergillus flavus [12]): 40 µM (≈ 26.3 µg/mL) | IC50 (QG-56): 100 µM | MIC (Curvularia lunata [13]): 20 µM (≈ 13.2 µg/mL) | diameter of the inhibition zone (DIZ) (Staphylococcus aureus [14]): inactive | zone of inhibition at 80 µM (Aspergillus flavus [15]): 14 mm | zone of inhibition at 40 µM (Aspergillus flavus [16]): 13 mm | zone of inhibition at 20 µM (Curvularia lunata [17]): 18 mm | diameter of the inhibition zone (DIZ) (Bacillus cereus [18]): inactive | IC50 (HCT-116): Not Active | MIC (Pseudomonas aeruginosa [19]): > 80 µM | diameter of the inhibition zone (DIZ) (Staphylococcus aureus [20]): inactive | zone of inhibition at 80 µM (Staphylococcus aureus [21]): 10 mm | zone of inhibition at 20 µM (Aspergillus niger [22]): 9 mm | MIC (Escherichia coli [23]): > 80 µM | MIC (Staphylococcus aureus [24]): > 80 µM | zone of inhibition at 80 µM (Curvularia lunata [25]): 22 mm | zone of inhibition at 40 µM (Trichoderma viride [26]): 19 mm | diameter of the inhibition zone (DIZ) (Salmonella typhi [27]): inactive | diameter of the inhibition zone (DIZ) (Escherichia coli [28]): inactive | zone of inhibition at 40 µM (Curvularia lunata [29]): 19 mm | MIC (Bacillus cereus [30]): > 80 µM
